Assay results reported in ChEMBL document CHEMBL3997844, “Synthesis and anti-inflammatory activity of isoquebecol” (Bioorg Med Chem, 2017).

Key:
U-937 [1] = test: Anti-inflammatory activity in human U937-derived macrophage-like cells assessed as inhibition of LPS-induced IL-6 secretion at 31.25 uM preincubated for 2 hrs followed by LPS addition measured after 24 hrs by ELISA relative to control; assay type: functional
[2] = Cytotoxicity against human U937-derived macrophage-like cells assessed as reduction in cell viability after 24 hrs by MTT assay; assay type: cell-based, U-937; settings: read-out: MNCC
Procedure, shortened: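 PMA-differentiated U937 macrophage-like cells (1×10^6 cells/well, RPMI-1% FBS) exposed to 2-fold serial dilutions from 1000 to 7.81 µM for 24 h. Viability read by MTT assay; highest non-cytotoxic concentration recorded.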

U-937 [3] = test: Anti-inflammatory activity in human U937-derived macrophage-like cells assessed as inhibition of LPS-induced IL-6 secretion at 62.5 uM preincubated for 2 hrs followed by LPS addition measured after 24 hrs by ELISA relative to control; assay type: functional
U-937 [4] = test: Anti-inflammatory activity in human U937-derived macrophage-like cells assessed as inhibition of LPS-induced IL-6 secretion at 125 uM preincubated for 2 hrs followed by LPS addition measured after 24 hrs by ELISA relative to control; assay type: functional
U-937 [5] = test: Anti-inflammatory activity in human U937-derived macrophage-like cells assessed as inhibition of LPS-induced IL-6 secretion preincubated for 2 hrs followed by LPS addition measured after 24 hrs by ELISA; assay type: functional, cell-based
U-937 [6] = test: Anti-inflammatory activity in human U937-derived macrophage-like cells assessed as inhibition of LPS-induced IL-6 secretion at 250 uM preincubated for 2 hrs followed by LPS addition measured after 24 hrs by ELISA relative to control; assay type: functional
U-937 [7] = test: Anti-inflammatory activity in human U937-derived macrophage-like cells assessed as inhibition of LPS-induced IL-6 secretion at 500 uM preincubated for 2 hrs followed by LPS addition measured after 24 hrs by ELISA relative to control; assay type: functional

Row | SMILES | inhibition at 31.25 µM (U-937 [1]) [%] | MNTC at 24 h [2] [µM] | inhibition at 62.5 µM (U-937 [3]) [%] | inhibition at 125 µM (U-937 [4]) [%] | inhibition (U-937 [5]) | inhibition at 250 µM (U-937 [6]) [%] | inhibition at 500 µM (U-937 [7]) [%]
1 | COc1ccc(C(CO)C(c2ccc(OC)c(O)c2)c2ccc(OC)c(O)c2)cc1O (centres undefined) | 34.5 | 250 | 43.3 | 48.3 | Dose-dependent effect | 96.9 | 99.7
2 | CCOC(=O)C(=C(c1ccc(OC)c(O)c1)c1ccc(OC)c(O)c1)c1ccc(OC)c(O)c1 | 0.8 | 62.5 | 31.2 | 97.8 | – | 100 | 100
3 | COc1ccc(C(=O)CO)cc1O | – | 500 | – | 0.8 | – | 24.1 | 92.5
4 | COc1cc(CCO)ccc1O | – | > 1000 | – | 1.1 | – | 0.9 | 1.2
5 | CCOC(=O)C(c1ccc(O)c(OC)c1)C(c1ccc(O)c(OC)c1)c1ccc(O)c(OC)c1 (centres undefined) | 4 | 250 | 9.4 | 34.6 | – | 91.9 | 100
6 | CCOC(=O)C(c1ccc(OC)c(O)c1)C(c1ccc(OC)c(O)c1)c1ccc(OC)c(O)c1 (centres undefined) | 3 | 62.5 | 5.9 | 41.3 | – | 96.8 | 100
7 | COc1cc(C(=O)CO)ccc1O | – | 500 | – | 4.9 | – | 64.4 | 90.1
8 | COc1ccc(C(O)CO)cc1O (centres undefined) | – | 500 | – | 1.4 | – | 20.9 | 83.8
9 | COc1cc(C(CO)C(c2ccc(O)c(OC)c2)c2ccc(O)c(OC)c2)ccc1O (centres undefined) | 3.7 | 500 | 4.7 | 55.3 | Dose-dependent effect | 84.7 | 93.8
10 | COc1ccc(CCO)cc1O | – | > 1000 | – | 0.9 | – | 2.7 | 5.1
11 | COc1cc(C(O)CO)ccc1O (centres undefined) | – | 500 | – | 2.1 | – | 8 | 86.8
12 | CCOC(=O)C(=C(c1ccccc1)c1ccccc1)c1ccccc1 | 0.5 | < 15.6 | 0.5 | 11 | – | 100 | 100
13 | CCOC(=O)Cc1ccc(O)c(OC)c1 | – | > 1000 | – | 0.2 | – | 0.4 | 0.8
14 | COc1ccc(CC(=O)O)cc1O | – | > 1000 | – | 0.5 | – | 2.1 | 2
15 | CCOC(=O)C(=C(c1ccc(O)c(OC)c1)c1ccc(O)c(OC)c1)c1ccc(O)c(OC)c1 | 2.5 | 62.5 | 11.2 | 99.5 | – | 100 | 100
16 | COc1cc(Cc2ccc(O)c(OC)c2)ccc1O | – | 500 | – | 27.5 | – | 90.5 | 98.1
17 | OCC(c1ccccc1)C(c1ccccc1)c1ccccc1 (centres undefined) | 1.4 | 31.2 | 15.6 | 100 | – | 100 | 100
18 | CCOC(=O)Cc1ccc(OC)c(O)c1 | – | > 1000 | – | 0.8 | – | 3.2 | 8.3
19 | CCOC(=O)C(c1ccccc1)C(c1ccccc1)c1ccccc1 (centres undefined) | 0.2 | 62.5 | 0.4 | 2 | – | 85.3 | 99.8
20 | COc1ccc(Cc2ccc(OC)c(O)c2)cc1O | – | 500 | – | 50.7 | – | 92.5 | 99.8
21 | COc1cc(CC(=O)O)ccc1O [HOMOVANILLIC ACID] | – | > 1000 | – | 0.3 | – | 0.2 | 0.6
